Our source for the Reduction values is ChEMBL document CHEMBL1125798, “Synthesis and biological activity of a series of diaryl-substituted alpha-cyano-beta-hydroxypropenamides, a new class of anthelmintic agents” (1991).

What all share (format): functional
For assay [1], the system named is Rodentolepis nana. Kind of assay: Anthelmintic activity against mice infected with parasite Hymenolepis nana at a dose of 125 ppm (in feed). Summed up: (§1)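 Compound was given in feed ad libitum from 24 h postinfection for 18 days, four mice per group. On day 19, N. dubius were counted in the duodenum and H. nana in the ileum. Result is % reduction of mean worm burden vs untreated control; ≤25% was recorded as 0.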

The test system of assay [2] is Heligmosomoides polygyrus. Kind of assay: Anthelmintic activity against mice infected with parasite Nematospiroides dubius, at a dose of 62(ppm in feed). Summed up:
as §1

The subject of assay [3] is Heligmosomoides polygyrus. The experiment in a line: Anthelmintic activity against mice, infected with parasite Nematospiroides dubius, at a dose of 125 (ppm in feed). A digest of the protocol:
as §1

The test system of assay [4] is Rodentolepis nana. The experiment in a line: Anthelmintic activity against mice infected with parasite Hymenolepis nana at a dose of 62(ppm in feed). A digest of the protocol:
as §1

The structures appear in SMILES notation.

For the compound `CN(C(=O)/C(C#N)=C(\O)c1ccc(C(F)(F)F)cc1)c1ccc(C(F)(F)F)cc1`, the Reduction with Rodentolepis nana [1] is 0%; in assay [2] it was 76%; in assay [3], 100%; in the assay on Rodentolepis nana [4], 0%.

As to `N#C/C(C(=O)Nc1ccc(Br)cc1)=C(/O)c1ccc(C(F)(F)F)cc1`, the Reduction in the assay on Rodentolepis nana [1] was 95%; in assay [2], 56%; in assay [3], 100%; in the assay with Rodentolepis nana [4], 0%.

`Cc1cc(C#N)ccc1NC(=O)/C(C#N)=C(\O)c1ccc(C(F)(F)F)cc1`: the Reduction in the assay with Rodentolepis nana [1] is 100%; in assay [2] it was 0%; in assay [3], 90%; in the assay on Rodentolepis nana [4], 0%.

On to `CC(=O)c1ccc(NC(=O)/C(C#N)=C(\O)c2ccc(C(F)(F)F)cc2)cc1`, for which the Reduction (in the assay on Rodentolepis nana [1]; in assay [3]) was 0% each time.

Take `CS(=O)(=O)c1ccc(NC(=O)/C(C#N)=C(\O)c2ccc(C(F)(F)F)cc2)cc1`: the Reduction (with Rodentolepis nana [1]; in assay [3]) was 0% each time.

Regarding `N#C/C(C(=O)Nc1ccc(Cl)c(Cl)c1)=C(/O)c1ccc(Cl)cc1`, the Reduction with Rodentolepis nana [1] amounted to 47%; in assay [3] it was 57%.

Turning to `N#C/C(C(=O)Nc1ccc(C(F)(F)F)cc1)=C(/O)c1ccc(I)cc1`, the Reduction with Rodentolepis nana [1] amounted to 89%; in assay [2] it was 0%; in assay [3], 97%; in the assay on Rodentolepis nana [4], 0%.

On to `N#C/C(C(=O)Nc1ccc(Cl)cc1)=C(/O)c1ccc(Cl)cc1`, for which the Reduction with Rodentolepis nana [1] worked out at 100%; in assay [2], 59%; in assay [3] it was 100%; in the assay on Rodentolepis nana [4], 30%.

As to `N#C/C(C(=O)Nc1ccc(C(F)(F)F)cc1)=C(/O)c1ccccc1C(F)(F)F`, the Reduction (in the assay on Rodentolepis nana [1]; in assay [3]) was 0% each time.

With `COC(=O)c1ccc(NC(=O)/C(C#N)=C(\O)c2ccc(C(F)(F)F)cc2)cc1`, the Reduction (with Rodentolepis nana [1]; in assay [3]) was 0% each time.

For `N#C/C(C(=O)Nc1ccc(C(F)(F)F)cc1)=C(/O)c1ccc(Oc2ccc(Cl)cc2)cc1`, the Reduction is on record as 0% in the assay on Rodentolepis nana [1] and 30% in assay [3].

With `N#C/C(C(=O)Nc1ccc(Br)cc1)=C(/O)c1ccc(Br)cc1`, the Reduction in the assay on Rodentolepis nana [1] worked out at 0%; in assay [2], 29%; in assay [3], 100%; in the assay on Rodentolepis nana [4] it was 0%.

As for `N#C/C(C(=O)Nc1ccc(Cl)cc1)=C(/O)c1ccc(C(F)(F)F)cc1`, the Reduction was 100% in the assay with Rodentolepis nana [1], 65% in assay [2], 100% in assay [3] and 78% in the assay on Rodentolepis nana [4].

Regarding `N#CSc1ccc(NC(=O)/C(C#N)=C(\O)c2ccc(C(F)(F)F)cc2)cc1`, the Reduction (in the assay with Rodentolepis nana [1]; in assay [3]) was 0% throughout.

With `Cc1ccc(/C(O)=C(\C#N)C(=O)Nc2ccc(C(F)(F)F)cc2)cc1`, the Reduction (in the assay with Rodentolepis nana [1]; in assay [3]) was 0% in each case.

As for `N#C/C(C(=O)Nc1ccccc1C(F)(F)F)=C(/O)c1ccc(C(F)(F)F)cc1`, the Reduction (in the assay on Rodentolepis nana [1]; in assay [3]) was 0% each time.

In the case of `N#C/C(C(=O)Nc1ccc(N=C=S)cc1)=C(/O)c1ccc(C(F)(F)F)cc1`, the Reduction in the assay with Rodentolepis nana [1] was 0%; in assay [3], 80%.

Turning to `COc1ccc(NC(=O)/C(C#N)=C(\O)c2ccc(C(F)(F)F)cc2)cc1`, the Reduction (in the assay with Rodentolepis nana [1]; in assay [3]) was 0% throughout.

Take `N#C/C(C(=O)Nc1ccc(C(F)(F)F)cc1)=C(/O)c1ccc(Cl)cc1Cl`: the Reduction in assay [2] came to 32%; with Rodentolepis nana [4] it was 52%.

As to `N#C/C(C(=O)Nc1ccc(C(F)(F)F)cc1)=C(/O)c1ccc(OC(F)(F)F)cc1`, the Reduction in the assay with Rodentolepis nana [1] was 100%; in assay [2], 86%; in assay [3], 100%; with Rodentolepis nana [4] it was 0%.

With `N#C/C(C(=O)Nc1ccc(C(F)(F)F)cc1)=C(/O)c1ccc(F)cc1`, the Reduction with Rodentolepis nana [1] was found to be 100%; in assay [2], 0%; in assay [3], 100%; in the assay on Rodentolepis nana [4] it was 0%.

`N#C/C(C(=O)Nc1ccc(C(F)(F)F)cc1)=C(/O)c1ccc([N+](=O)[O-])cc1`: the Reduction was found to be 0% in assay [2] and 69% with Rodentolepis nana [4].

As for `N#C/C(C(=O)Nc1ccc(I)cc1)=C(/O)c1ccc(C(F)(F)F)cc1`, the Reduction with Rodentolepis nana [1] was determined as 0%; in assay [2] it was 0%; in assay [3] it was 100%; in the assay with Rodentolepis nana [4] it was 0%.

Turning to `N#C/C(C(=O)Nc1ccc(C(F)(F)F)cc1)=C(/O)c1ccc(Cl)c(Cl)c1`, the Reduction with Rodentolepis nana [1] was determined as 0%; in assay [2] it was 0%; in assay [3], 95%; with Rodentolepis nana [4], 0%.

For `N#C/C(C(=O)Nc1ccc(C(F)(F)F)cc1)=C(/O)c1ccc(C#N)cc1`, the Reduction in the assay with Rodentolepis nana [1] is recorded as 78%; in assay [3] it was 28%.

In the case of `CCN(CC)C(=O)c1ccc(NC(=O)/C(C#N)=C(\O)c2ccc(C(F)(F)F)cc2)cc1`, the Reduction (with Rodentolepis nana [1]; in assay [3]) was 0% in each case.

Turning to `N#C/C(C(=O)Nc1ccc(C(F)(F)F)cc1)=C(/O)c1cccc(Cl)c1`, the Reduction (with Rodentolepis nana [1]; in assay [3]) was 0% in each case.

In the case of `N#C/C(C(=O)Nc1ccc(C(F)(F)F)cc1)=C(/O)c1ccc(S(=O)(=O)c2ccccc2)cc1`, the Reduction (in the assay on Rodentolepis nana [1]; in assay [3]) was 0% throughout.

As to `N#C/C(C(=O)Nc1ccc(C(F)(F)F)cc1)=C(/O)c1cccc(C(F)(F)F)c1`, the Reduction with Rodentolepis nana [1] was found to be 100%; in assay [2] it was 0%; in assay [3], 89%; in the assay with Rodentolepis nana [4] it was 0%.

With `N#C/C(C(=O)Nc1ccc(C(F)(F)F)cc1)=C(/O)c1ccc(Cl)cc1`, the Reduction was determined as 53% in assay [2] and 0% in the assay on Rodentolepis nana [4].

Turning to `COc1ccc(/C(O)=C(\C#N)C(=O)Nc2ccc(C(F)(F)F)cc2)cc1`, the Reduction (in the assay on Rodentolepis nana [1]; in assay [3]) was 0% each time.

As for `N#C/C(C(=O)Nc1ccc(Cl)cc1)=C(/O)c1ccc(Cl)c(Cl)c1`, the Reduction with Rodentolepis nana [1] came out at 100%; in assay [2], 32%; in assay [3] it was 100%; with Rodentolepis nana [4], 0%.

Turning to `N#C/C(C(=O)Nc1ccc(Cl)cc1Cl)=C(/O)c1ccc(C(F)(F)F)cc1`, the Reduction in the assay on Rodentolepis nana [1] turned out to be 100%; in assay [2], 0%; in assay [3], 89%; with Rodentolepis nana [4], 63%.

Take `N#C/C(C(=O)Nc1ccc(F)cc1)=C(/O)c1ccc(F)cc1`: the Reduction (with Rodentolepis nana [1]; in assay [3]) was 0% throughout.

For the compound `N#C/C(C(=O)Nc1ccc(Cl)cc1)=C(/O)c1ccc(Br)cc1`, the Reduction with Rodentolepis nana [1] worked out at 0%; in assay [2] it was 76%; in assay [3], 100%; in the assay on Rodentolepis nana [4] it was 0%.

In the case of `N#C/C(C(=O)Nc1ccc(Br)cc1)=C(/O)c1ccc(Cl)cc1`, the Reduction was 0% in the assay on Rodentolepis nana [1], 47% in assay [2], 100% in assay [3] and 0% in the assay with Rodentolepis nana [4].

Turning to `N#C/C(C(=O)Nc1cccc(C(F)(F)F)c1)=C(/O)c1ccc(C(F)(F)F)cc1`, the Reduction (with Rodentolepis nana [1]; in assay [3]) was 0% throughout.
